Results from ChEMBL document CHEMBL1255479, “Preclinical characterization of the antiviral activity of SCH 900518 (narlaprevir), a novel mechanism-based inhibitor of hepatitis C virus NS3 protease” (Antimicrob Agents Chemother, 2010).
Active and inactive are the calls of the source. The rule behind the calls is not given here.

Experiments:
Hepatitis C virus [1] = test: Resistance index, ratio of EC50 for boceprevir-resistant Hepatitis C virus genotype 1b expressing NS3 protease A156S mutant to EC50 for wild type Hepatitis C virus genotype 1b after 3 days by RT-PCR method; type: functional, Hepacivirus hominis
Method in brief: (§1)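 Replicons carrying mutant or wild-type NS3 protease treated 3 days; replicon RNA by real-time PCR against GAPDH. EC50 = concentration raising CT by 1 over projected baseline; EC90 = increase of 3.2. Index = mutant/wild-type fold increase, means of two or more experiments unless stated (some single experiment).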

Hepatitis C virus [2] = test: Resistance index, ratio of EC50 for boceprevir-resistant Hepatitis C virus genotype 1b expressing NS3 protease R155K mutant to EC50 for wild type Hepatitis C virus genotype 1b after 3 days by RT-PCR method; type: functional, Hepacivirus hominis; method in brief: as §1
Hepatitis C virus [3] = test: Ratio of Ki for boceprevir-resistant Hepatitis C virus genotype 1b NS3 protease D168V mutant to Ki for Hepatitis C virus genotype 1b NS3 protease; parameters: species or system Hepatitis C virus subtype 1b
Method in brief: (§2)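 Recombinant single-chain NS3-NS4A protease (wild type or mutant) in a continuous spectrophotometric assay with chromogenic substrate acetyl-DTEDVVP(norvaline)-O-4-phenylazophenol. Absorbance followed over 60 min at several inhibitor concentrations. Progress curves fit to a modified Morrison equation; K*i derived using substrate concentration and Km. Values are mutant/wild-type fold increase, means of two or more experiments unless noted.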

Hepatitis C virus [4] = test: Resistance index, ratio of EC50 for boceprevir-resistant Hepatitis C virus genotype 1b expressing NS3 protease T54A mutant to EC50 for wild type Hepatitis C virus genotype 1b after 3 days by RT-PCR method; type: functional, Hepacivirus hominis; method in brief: as §1
Hepatitis C virus [5] = test: Resistance index, ratio of EC50 for boceprevir-resistant Hepatitis C virus genotype 1b expressing NS3 protease V36M mutant to EC50 for wild type Hepatitis C virus genotype 1b after 3 days by RT-PCR method; type: functional, Hepacivirus hominis; method in brief: as §1
Hepatitis C virus [6] = test: Ratio of Ki for boceprevir-resistant Hepatitis C virus genotype 1b NS3 protease V170A mutant to Ki for Hepatitis C virus genotype 1b NS3 protease; parameters: species or system Hepatitis C virus subtype 1b; method in brief: as §2
Hepatitis C virus [7] = test: Ratio of Ki for boceprevir-resistant Hepatitis C virus genotype 1b NS3 protease V36M and R155K double-mutant to Ki for Hepatitis C virus genotype 1b NS3 protease; parameters: species or system Hepatitis C virus subtype 1b; method in brief: as §2
Hepatitis C virus [8] = test: Ratio of Ki for boceprevir-resistant Hepatitis C virus genotype 1b NS3 protease T54S and R155K double-mutant to Ki for Hepatitis C virus genotype 1b NS3 protease; parameters: species or system Hepatitis C virus subtype 1b; method in brief: as §2
Hepatitis C virus [9] = test: Resistance index, ratio of EC50 for boceprevir-resistant Hepatitis C virus genotype 1b expressing NS3 protease V36M and R155K mutant to EC50 for wild type Hepatitis C virus genotype 1b after 3 days by RT-PCR method; type: functional, Hepacivirus hominis; method in brief: as §1
Hepatitis C virus [10] = test: Resistance index, ratio of EC50 for boceprevir-resistant Hepatitis C virus genotype 1b expressing NS3 protease V170A mutant to EC50 for wild type Hepatitis C virus genotype 1b after 3 days by RT-PCR method; type: functional, Hepacivirus hominis; method in brief: as §1
Hepatitis C virus [11] = test: Resistance index, ratio of EC50 for boceprevir-resistant Hepatitis C virus genotype 1b expressing NS3 protease D168V mutant to EC50 for wild type Hepatitis C virus genotype 1b after 3 days by RT-PCR method; type: functional, Hepacivirus hominis; method in brief: as §1
Hepatitis C virus [12] = test: Resistance index, ratio of EC50 for boceprevir-resistant Hepatitis C virus genotype 1b expressing NS3 protease A156T mutant to EC50 for wild type Hepatitis C virus genotype 1b after 3 days by RT-PCR method; type: functional, Hepacivirus hominis; method in brief: as §1
Hepatitis C virus [13] = test: Ratio of Ki for boceprevir-resistant Hepatitis C virus genotype 1b NS3 protease A156T mutant to Ki for Hepatitis C virus genotype 1b NS3 protease; parameters: species or system Hepatitis C virus subtype 1b; method in brief: as §2
Hepatitis C virus [14] = test: Ratio of Ki for boceprevir-resistant Hepatitis C virus genotype 1b NS3 protease A156S mutant to Ki for Hepatitis C virus genotype 1b NS3 protease; parameters: species or system Hepatitis C virus subtype 1b; method in brief: as §2
Hepatitis C virus [15] = test: Ratio of Ki for boceprevir-resistant Hepatitis C virus genotype 1b NS3 protease R155K mutant to Ki for Hepatitis C virus genotype 1b NS3 protease; parameters: species or system Hepatitis C virus subtype 1b; method in brief: as §2
Hepatitis C virus [16] = test: Ratio of Ki for boceprevir-resistant Hepatitis C virus genotype 1b NS3 protease T54S mutant to Ki for Hepatitis C virus genotype 1b NS3 protease; parameters: species or system Hepatitis C virus subtype 1b; method in brief: as §2
Hepatitis C virus [17] = test: Ratio of Ki for boceprevir-resistant Hepatitis C virus genotype 1b NS3 protease F43C mutant to Ki for Hepatitis C virus genotype 1b NS3 protease; parameters: species or system Hepatitis C virus subtype 1b; method in brief: as §2
Hepatitis C virus [18] = test: Ratio of Ki for boceprevir-resistant Hepatitis C virus genotype 1b NS3 protease T54A mutant to Ki for Hepatitis C virus genotype 1b NS3 protease; parameters: species or system Hepatitis C virus subtype 1b; method in brief: as §2
Hepatitis C virus [19] = test: Ratio of Ki for boceprevir-resistant Hepatitis C virus genotype 1b NS3 protease V36A mutant to Ki for Hepatitis C virus genotype 1b NS3 protease; parameters: species or system Hepatitis C virus subtype 1b; method in brief: as §2
[20] = Cytotoxicity against human HuH7 cells by MTS assay; type: cell-based, Huh-7
Hepatitis C virus [21] = test: Ratio of Ki for boceprevir-resistant Hepatitis C virus genotype 1b NS3 protease V36M mutant to Ki for Hepatitis C virus genotype 1b NS3 protease; parameters: species or system Hepatitis C virus subtype 1b; method in brief: as §2
Hepatitis C virus [22] = test: Antiviral activity against Hepatitis C virus genotype 1b assessed as log reduction in RNA level at 5 times EC90 after 14 days by RT-PCR method; type: functional, organism-based; settings: Hepacivirus hominis
Method in brief: (§3)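 Replicon cells kept on compound for up to 14 days, refreshed every 2–3 days and split at confluence. Replicon RNA by TaqMan: dCT = NS5B CT − GAPDH CT; ddCT = treated dCT − vehicle-control dCT; log RNA reduction = log(1/2^ddCT), with day 0 set to 0. Curve fit to one-phase exponential decay.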

Hepatitis C virus [23] = test: Antiviral activity against Hepatitis C virus genotype 1b assessed as log reduction in RNA level at 1.2 times EC90 after 14 days by RT-PCR method; type: functional, organism-based; settings: Hepacivirus hominis; method in brief: as §3
Hepatitis C virus [24] = test: Antiviral activity against Hepatitis C virus genotype 1b assessed as decrease in RNA level after 3 days by RT-PCR method; type: functional, Hepacivirus hominis; settings: 72 h
Method in brief: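 Genotype 1b replicon cells seeded on collagen I-coated plates; compound added 24 h post-seeding and incubated 3 days. Cells lysed; replicon RNA by real-time PCR (TaqMan) with GAPDH RNA as endogenous control. EC50 = concentration giving a CT increase of 1 over projected baseline CT; EC90 = increase of 3.2. Triplicate measurements.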

[25] = Inhibition of Hepatitis C virus genotype 3a NS3 protease; parameters: species or system Hepatitis C virus subtype 3a
Method in brief: (§4)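 Recombinant single-chain NS3-NS4A protease (genotypes 1a, 1b, 2a, 3a). Continuous spectrophotometric assay: enzyme added to an equal volume of buffer containing the chromogenic substrate acetyl-DTEDVVP(norvaline)-O-4-phenylazophenol. Absorbance was followed for 60 min at several inhibitor levels. Progress curves were fit to a modified Morrison equation. Overall K*i was derived from vs/vo versus [I], corrected using substrate concentration and Km.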

[26] = Inhibition of Hepatitis C virus genotype 1a NS3 protease; parameters: species or system Hepatitis C virus subtype 1a; method in brief: as §4
[27] = Inhibition of Hepatitis C virus genotype 2a NS3 protease; parameters: species or system Hepatitis C virus subtype 2a; method in brief: as §4
Hepatitis C virus [28] = test: Resistance index, ratio of EC90 for Hepatitis C virus genotype 1b expressing NS3 protease T54A/S mutant to EC90 for wild type Hepatitis C virus genotype 1b after 3 days by RT-PCR method; type: functional, Hepacivirus hominis; method in brief: as §1
Hepatitis C virus [29] = test: Resistance index, ratio of EC90 for Hepatitis C virus genotype 1b expressing NS3 protease A156S mutant to EC90 for wild type Hepatitis C virus genotype 1b after 3 days by RT-PCR method; type: functional, Hepacivirus hominis; method in brief: as §1
Hepatitis C virus [30] = test: Resistance index, ratio of EC90 for Hepatitis C virus genotype 1b expressing NS3 protease A156T/V mutant to EC90 for wild type Hepatitis C virus genotype 1b after 3 days by RT-PCR method; type: functional, Hepacivirus hominis; method in brief: as §1
Hepatitis C virus [31] = test: Resistance index, ratio of EC90 for Hepatitis C virus genotype 1b expressing NS3 protease T54A and A156T mutant to EC90 for wild type Hepatitis C virus genotype 1b after 3 days by RT-PCR method; type: functional, Hepacivirus hominis; method in brief: as §1
Hepatitis C virus [32] = test: Inhibition of Hepatitis C virus genotype 1b NS3 protease; parameters: species or system Hepatitis C virus subtype 1b; method in brief: as §4

SMILES: CCCC[C@H](NC(=O)[C@@H]1[C@@H]2[C@H](CN1C(=O)[C@@H](NC(=O)NC1(CS(=O)(=O)C(C)(C)C)CCCCC1)C(C)(C)C)C2(C)C)C(=O)C(=O)NC1CC1 [NARLAPREVIR]
- Ratio EC50 (Hepatitis C virus [1]): 70
- Ratio EC50 (Hepatitis C virus [2]): 15
- Ratio Ki (Hepatitis C virus [3]): 1
- Ratio EC50 (Hepatitis C virus [4]): 11
- Ratio EC50 (Hepatitis C virus [5]): 8
- Ratio Ki (Hepatitis C virus [6]): 6
- Ratio Ki (Hepatitis C virus [7]): 160
- Ratio Ki (Hepatitis C virus [8]): 58
- Ratio EC50 (Hepatitis C virus [9]): 130
- Ratio EC50 (Hepatitis C virus [10]): 10
- Ratio EC50 (Hepatitis C virus [11]): 1
- Ratio EC50 (Hepatitis C virus [12]): > 1000
- Ratio Ki (Hepatitis C virus [13]): 3000
- Ratio Ki (Hepatitis C virus [14]): 100
- Ratio Ki (Hepatitis C virus [15]): 8
- Ratio Ki (Hepatitis C virus [16]): 3
- Ratio Ki (Hepatitis C virus [17]): 8
- Ratio Ki (Hepatitis C virus [18]): 8
- Ratio Ki (Hepatitis C virus [19]): 5
- CC50 [20]: > 25000 nM
- Ratio Ki (Hepatitis C virus [21]): 3
- Activity (Hepatitis C virus [22]): Active
- Activity (Hepatitis C virus [23]): Active
- EC90 (Hepatitis C virus [24]): 40 nM
- Ki [25]: 7 nM
- Ki [26]: 0.7 nM
- Ki [27]: 3 nM
- Ratio (Hepatitis C virus [28]): 10
- Ratio (Hepatitis C virus [29]): 30
- Ratio (Hepatitis C virus [30]): 500
- Ratio (Hepatitis C virus [31]): >600
- Ki (Hepatitis C virus [32]): 7 nM
